{"source": "ChEMBL document CHEMBL4229442", "about": "“Anti-acute myeloid leukemia activity of 2-chloro-3-alkyl-1,4-naphthoquinone derivatives through inducing mtDNA damage and GSH depletion” (Bioorg Med Chem, 2018)", "key": {"HL-60 [1]": {"system": "HL-60", "assay": "Induction of apoptosis in human HL60 cells assessed as late apoptotic/necrotic cells at 3 uM after 24 hrs by Annexin-V-FITC/propidium iodide staining based flow cytometry (reference value: 1.38%)", "type": "functional", "in_short": "(§1)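 5×10^5 HL-60 cells in 6-well plates, treated at 3, 6 or 9 µM for 24 or 48 h. Cells were stained with Annexin V-FITC/PI and read by flow cytometry. Early apoptotic cells were taken as Annexin+/PI− and late apoptotic or necrotic cells as Annexin+/PI+.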"}, "HL-60 [2]": {"system": "HL-60", "assay": "Induction of mitochondrial dysfunction in human HL60 cells assessed as reduction in ATP level at 6 uM after 24 hrs by luminescence assay relative to control", "type": "functional", "design": "scale not given: the % may be the effect or the level left", "in_short": "(§2)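 HL-60 cells were treated at 3, 6 or 9 µM for 12 or 24 h, then lysed in ice-cold buffer and spun at 12000g for 10 min at 4 °C. Supernatant ATP was measured by luciferase–luciferin luminescence and expressed relative to control, as mean ± SE.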"}, "HL-60 [3]": {"system": "HL-60", "assay": "Cytotoxicity against human HL60 cells after 24 hrs by MTT assay", "type": "functional, cell-based", "details": "HL-60, 24 h", "in_short": "(§3)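 1×10^4 cells per well, in triplicate, were exposed to compound for 48 h (HL-60 also 24 h) at 37 °C. Viability was read by MTT at 570 nm absorbance. IC50 is mean ± SE from at least three independent experiments. Cells were kept in DMEM with 10% FBS under 5% CO2.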"}, "HL-60 [4]": {"system": "HL-60", "assay": "Cell cycle arrest in human HL60 cells assessed as accumulation at G0/G1 phase at 9 uM after 24 hrs by propidium iodide staining based flow cytometry (reference value: 58.37%)", "type": "functional"}, "HL-60 [5]": {"system": "HL-60", "assay": "Cell cycle arrest in human HL60 cells assessed as accumulation at G2/M phase at 9 uM after 48 hrs by propidium iodide staining based flow cytometry (reference value: 6.88%)", "type": "functional"}, "HL-60 [6]": {"system": "HL-60", "assay": "Cell cycle arrest in human HL60 cells assessed as accumulation at G0/G1 phase at 6 uM after 24 hrs by propidium iodide staining based flow cytometry (reference value: 58.37%)", "type": "functional"}, "HL-60 [7]": {"system": "HL-60", "assay": "Induction of apoptosis in human HL60 cells assessed as late apoptotic/necrotic cells at 6 uM after 24 hrs by Annexin-V-FITC/propidium iodide staining based flow cytometry (reference value: 0.81%)", "type": "functional", "in_short": "as §1"}, "HL-60 [8]": {"system": "HL-60", "assay": "Induction of apoptosis in human HL60 cells assessed as late apoptotic/necrotic cells at 9 uM after 24 hrs by Annexin-V-FITC/propidium iodide staining based flow cytometry (reference value: 0.81%)", "type": "functional", "in_short": "as §1"}, "HL-60 [9]": {"system": "HL-60", "assay": "Induction of apoptosis in human HL60 cells assessed as late apoptotic/necrotic cells at 3 uM after 24 hrs by Annexin-V-FITC/propidium iodide staining based flow cytometry (reference value: 0.81%)", "type": "functional", "in_short": "as §1"}, "HL-60 [10]": {"system": "HL-60", "assay": "Induction of apoptosis in human HL60 cells assessed as late apoptotic/necrotic cells at 9 uM after 24 hrs by Annexin-V-FITC/propidium iodide staining based flow cytometry (reference value: 1.38%)", "type": "functional", "in_short": "as §1"}, "HL-60 [11]": {"system": "HL-60", "assay": "Cell cycle arrest in human HL60 cells assessed as accumulation at G0/G1 phase at 6 uM after 48 hrs by propidium iodide staining based flow cytometry (reference value: 55.31%)", "type": "functional"}, "WI-38": {"system": "WI-38", "assay": "Cytotoxicity against human WI38 cells after 48 hrs by MTT assay", "type": "functional, cell-based", "details": "WI-38, 48 h", "in_short": "as §3"}, "HL-60 [12]": {"system": "HL-60", "assay": "Induction of mitochondrial dysfunction in human HL60 cells assessed as reduction in ATP level at 9 uM after 24 hrs by luminescence assay relative to control", "type": "functional", "design": "scale not given: the % may be the effect or the level left", "in_short": "as §2"}, "HL-60 [13]": {"system": "HL-60", "assay": "Cell cycle arrest in human HL60 cells assessed as increase in accumulation at S phase after 24 hrs by propidium iodide staining based flow cytometry", "type": "functional"}, "HL-60 [14]": {"system": "HL-60", "assay": "Cytotoxicity against human HL60 cells assessed as reduction in cell viability at 1 to 4 uM after 48 hrs in presence of BSO by MTT assay", "type": "functional, cell-based"}, "HL-60 [15]": {"system": "HL-60", "assay": "Induction of apoptosis in human HL60 cells assessed as early apoptotic cells at 6 uM after 24 hrs by Annexin-V-FITC/propidium iodide staining based flow cytometry (reference value: 3.38%)", "type": "functional", "in_short": "as §1"}, "[16]": {"assay": "Glutathione reactivity in pH 7.4 phosphate buffered saline assessed as isosbestic point at 50 uM by UV-Vis absorption spectral analysis", "type": "physicochemical", "details": "buffer, pH 7.4, 50 µM", "in_short": "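50 µM compound was mixed with an equimolar amount of GSH in PBS pH 7.4 at 37 °C, and UV-visible absorption spectra (240–480 nm) were recorded over time (1–30 min).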"}, "HL-60 [17]": {"system": "HL-60", "assay": "Induction of mitochondrial membrane potential loss in human HL60 cells assessed as mean fluorescence intensity at 3 uM after 12 hrs by TMRE probe based flow cytometry (reference value: 553)", "type": "functional"}, "HL-60 [18]": {"system": "HL-60", "assay": "Cytotoxicity against human HL60 cells after 48 hrs by MTT assay", "type": "functional, cell-based", "details": "HL-60, 48 h", "in_short": "as §3"}, "HL-60 [19]": {"system": "HL-60", "assay": "Induction of oxidative stress in human HL60 cells assessed as reduction in GSH level at 9 uM measured after 24 hrs relative to control", "type": "functional", "design": "scale not given: the % may be the effect or the level left", "in_short": "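1 × 10^6 HL-60 cells treated 12 or 24 h. GSH and GSSG measured with a commercial kit by DTNB […] to TNB, rate read at 412 nm; GSSG recycled to GSH by glutathione reductase with NADPH. Levels expressed as nM per mg protein; mean ± SE of three experiments.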"}, "HL-60 [20]": {"system": "HL-60", "assay": "Cell cycle arrest in human HL60 cells assessed as accumulation at G2/M phase at 6 uM after 48 hrs by propidium iodide staining based flow cytometry (reference value: 6.88%)", "type": "functional"}, "HL-60 [21]": {"system": "HL-60", "assay": "Induction of mitochondrial membrane potential loss in human HL60 cells assessed as reduction in mean fluorescence intensity at 6 uM after 24 hrs by TMRE probe based flow cytometry relative to control", "type": "functional", "design": "scale not given: the % may be the effect or the level left", "in_short": "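HL-60 cells (5 × 10^5, DMEM + 10% FBS, 37 °C, 5% CO2) treated 12 or 24 h; medium then replaced with fresh medium containing 100 nM TMRE for 30 min at 37 °C, washed three times with PBS pH 7.4. Flow cytometry at 549 nm excitation / 574 nm emission; read-out is mean fluorescence intensity versus untreated control.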"}, "HL-60 [22]": {"system": "HL-60", "assay": "Cell cycle arrest in human HL60 cells assessed as accumulation at S phase at 3 uM after 24 hrs by propidium iodide staining based flow cytometry (reference value: 34.43%)", "type": "functional"}, "[23]": {"assay": "Selectivity index, ratio of IC50 for human WI38 cells to IC50 for HL60 cells", "type": "toxicity", "details": "WI38 cells versus HL60 cells, read-out: Ratio IC50", "in_short": "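SI = IC50 in WI-38 fetal lung fibroblasts / IC50 in HL-60, both after 48 h. MTT assay: 1 × 10^4 cells per well in triplicate, 48 h at 37 °C, absorbance at 570 nm. IC50 are mean ± SE from at least three independent experiments.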"}, "HL-60 [24]": {"system": "HL-60", "assay": "Induction of apoptosis in human HL60 cells assessed as early apoptotic cells at 6 uM after 24 hrs by Annexin-V-FITC/propidium iodide staining based flow cytometry (reference value: 2.91%)", "type": "functional", "in_short": "as §1"}, "HL-60 [25]": {"system": "HL-60", "assay": "Induction of mitochondrial DNA damage in human HL60 cells assessed as down regulation of polymerase gamma expression at 9 uM after 24 hrs by Western blot analysis relative to control", "type": "functional", "in_short": "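5×10^5 HL-60 cells were treated at 3, 6 or 9 µM for 24 h. Lysate protein (20–40 µg) was run on 12% SDS-PAGE and blotted to PVDF. mt-TFA and polymerase γ were probed with specific antibodies, detected by chemiluminescence and quantified by densitometry against control. Blots are representative of three independent experiments.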"}}, "note": "Calls of active or inactive are those of the source. No cut-off for these calls is given here.", "data": [{"smiles": "CCC1=C(Cl)C(=O)c2cc(OC)c(OC)c(OC)c2C1=O", "values": [{"measurement": "Activity", "setting": "HL-60 [1]", "result": 2.67, "unit": "%"}, {"measurement": "Activity", "setting": "HL-60 [2]", "result": 38, "unit": "%"}, {"measurement": "IC50", "setting": "HL-60 [3]", "result": 7.65, "unit": "µM"}, {"measurement": "Activity", "setting": "HL-60 [4]", "result": 41.69, "unit": "%"}, {"measurement": "Activity", "setting": "HL-60 [5]", "result": 48.63, "unit": "%"}, {"measurement": "Activity", "setting": "HL-60 [6]", "result": 48.64, "unit": "%"}, {"measurement": "Activity", "setting": "HL-60 [7]", "result": 6.89, "unit": "%"}, {"measurement": "Activity", "setting": "HL-60 [8]", "result": 21.9, "unit": "%"}, {"measurement": "Activity", "setting": "HL-60 [9]", "result": 1.83, "unit": "%"}, {"measurement": "Activity", "setting": "HL-60 [10]", "result": 55.6, "unit": "%"}, {"measurement": "Activity", "setting": "HL-60 [11]", "result": 24.28, "unit": "%"}, {"measurement": "IC50", "setting": "WI-38", "result": 23.8, "unit": "µM"}, {"measurement": "Activity", "setting": "HL-60 [12]", "result": 46, "unit": "%"}, {"measurement": "Activity", "setting": "HL-60 [13]", "result": "Dose-dependent effect"}, {"measurement": "Activity", "setting": "HL-60 [14]", "result": "Active"}, {"measurement": "Activity", "setting": "HL-60 [15]", "result": 19.01, "unit": "%"}, {"measurement": "Activity", "setting": "[16]", "result": "285 to 317", "unit": "nm"}, {"measurement": "Flu intensity", "setting": "HL-60 [17]", "result": 318}, {"measurement": "IC50", "setting": "HL-60 [18]", "result": 2.85, "unit": "µM"}, {"measurement": "Activity", "setting": "HL-60 [19]", "result": 20, "unit": "%"}, {"measurement": "Activity", "setting": "HL-60 [20]", "result": 27.81, "unit": "%"}, {"measurement": "Activity", "setting": "HL-60 [21]", "result": 86, "unit": "%"}, {"measurement": "Activity", "setting": "HL-60 [22]", "result": 35.92, "unit": "%"}, {"measurement": "selectivity ratio", "setting": "[23]", "result": 8.07}, {"measurement": "Activity", "setting": "HL-60 [24]", "result": 12.1, "unit": "%"}, {"measurement": "Activity", "setting": "HL-60 [25]", "result": 32, "unit": "%"}]}]}
